# Calls of active or inactive are those of the source. The calls are words filed in the database; no cut-off is given here.
# Key:
# Escherichia coli [1] = experiment: Antibacterial activity against Escherichia coli AS19; assay type: functional, organism-based
# Procedure, shortened: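 AS19 culture at 0.5 McFarland, exponential phase, diluted 1000-fold in Mueller Hinton medium containing 100 mM Tris pH 7.5, exposed to increasing inhibitor concentrations […]. Growth followed by absorbance at 600 nm every 5 min for 10 h at 37°C.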
# [2] = test system: Escherichia coli BL21(DE3); experiment: Inhibition of Escherichia coli BL21(DE3) methionine aminopeptidase up to 100 uM in presence of Fe(II) metal ions
# Procedure, shortened: (§1)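 Purified apoenzyme (500 nM) in 50 mM MOPS pH 7.0 with 200 µM Met-AMC, activated by 50 µM FeCl2 plus 100 µM ascorbic acid (Fe), 10 µM CoCl2 (Co) or 20 µM MnCl2 (Mn), with serially diluted inhibitor. AMC release read by fluorescence (ex 360/em 460) at room temperature. IC50 from non-linear fit of percent inhibition versus concentration.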
# [3] = test system: Escherichia coli BL21(DE3); experiment: Inhibition of Escherichia coli BL21(DE3) methionine aminopeptidase up to 100 uM in presence of Mn(II) metal ions; procedure, shortened: as §1
# [4] = test system: Escherichia coli BL21(DE3); experiment: Inhibition of Escherichia coli BL21(DE3) methionine aminopeptidase up to 100 uM in presence of Co(II) metal ions; procedure, shortened: as §1
# Priestia megaterium = experiment: Antibacterial activity against Bacillus megaterium; assay type: functional, organism-based
# Procedure, shortened: (§2)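 Exponential-phase culture at 0.5 McFarland diluted 1000-fold in Mueller Hinton medium with 100 mM Tris pH 7.5, mixed with inhibitor at increasing concentrations plus resazurin (110 µM final). Fluorescence (ex 530/em 590) read every 5 min for 10 h at 37°C.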
# Escherichia coli [5] = experiment: Antibacterial activity against Escherichia coli D22; assay type: functional, organism-based; procedure, shortened: as §2
# [6] = Inhibition of Escherichia coli BL21(DE3) methionine aminopeptidase in presence of Fe(II) metal ions
# Procedure, shortened: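 Purified BL21(DE3)-expressed E. coli MetAP apoenzyme at 500 nM, activated with 50 μM FeCl2 plus 100 μM ascorbic acid. Buffer was 50 mM MOPS pH 7.0 with 200 μM Met-AMC, at room temperature. Hydrolysis was followed by fluorescence (ex 360/em 460 nm) at serially diluted inhibitor concentrations. IC50 was obtained by non-linear curve fit of percent inhibition.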
# Bacillus subtilis = experiment: Antibacterial activity against Bacillus subtilis; assay type: functional, organism-based; procedure, shortened: as §2
# [7] = Inhibition of Escherichia coli BL21(DE3) methionine aminopeptidase in presence of Mn(II) metal ions
# Procedure, shortened: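 E. coli MetAP apoenzyme, recombinant from BL21(DE3), at 500 nM and metallated with 20 μM MnCl2. Contained 50 mM MOPS pH 7.0 and 200 μM Met-AMC, at room temperature. IC50 was derived by non-linear fit of percent inhibition versus concentration.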
# [8] = Inhibition of Escherichia coli BL21(DE3) methionine aminopeptidase in presence of Co(II) metal ions
# Procedure, shortened: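 Recombinant E. coli MetAP apoenzyme purified from BL21(DE3) cells, used at 500 nM and activated with 10 μM CoCl2. Buffer was 50 mM MOPS pH 7.0 with 200 μM Met-AMC substrate, at room temperature. AMC release was read by fluorescence (ex 360/em 460 nm) across serially diluted inhibitor. IC50 came from non-linear fitting of percent inhibition.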
# Escherichia coli [9] = experiment: Antibacterial activity against Escherichia coli ATCC 25922; assay type: functional, organism-based
# Procedure, shortened: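 Wild-type strain grown to exponential phase (0.5 McFarland), diluted 1000-fold in Tris-free Mueller Hinton medium, incubated with increasing inhibitor concentrations and 110 µM resazurin. Fluorescence (ex 530/em 590) monitored 10 h at 37°C at 5-min intervals.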
Activity [2],Activity [3],Activity [4],Compound,IC50 (Escherichia coli [1]),IC50 (Priestia megaterium),MIC (Priestia megaterium),IC50 (Escherichia coli [5]),MIC (Escherichia coli [5]),IC50 [6],IC50 (Bacillus subtilis),MIC (Bacillus subtilis),MIC (Escherichia coli [1]),IC50 [7],IC50 [8],IC50 (Escherichia coli [9])
inactive,inactive,inactive,Cc1nc(-c2ccc(O)cc2O)cs1,95.9 µM,,,,,,,,,,,
,,,Cc1nc(C(=O)NC(C)C)c(-c2ccc(O)c(O)c2)s1,116 µM,175 µM,122 µg/mL,93.8 µM,73 µg/mL,15.4 µM,186 µM,125 µg/mL,121 µg/mL,> 100 µM,> 100 µM,
inactive,inactive,inactive,COc1ccc(-c2csc(C)n2)cc1OC,206 µM,,,,,,,,,,,
,,,Oc1ccc(-c2nccs2)cc1O,235 µM,224 µM,112 µg/mL,98.7 µM,66 µg/mL,16.6 µM,397 µM,193 µg/mL,198 µg/mL,> 100 µM,> 100 µM,
,,,Oc1ccc(-c2cccs2)cc1O,32.8 µM,21.2 µM,9 µg/mL,4 µM,3 µg/mL,5.1 µM,16.1 µM,7 µg/mL,,15.7 µM,23.7 µM,
,,,Oc1ccc(-c2ccsc2)cc1O,29.9 µM,19.2 µM,10 µg/mL,2 µM,2 µg/mL,3.8 µM,15.7 µM,9 µg/mL,15 µg/mL,27.5 µM,40.4 µM,
,,,Nc1nc(-c2ccc(O)c(O)c2)cs1,145 µM,36.9 µM,26 µg/mL,39.9 µM,11 µg/mL,6.6 µM,28.6 µM,13 µg/mL,39 µg/mL,> 100 µM,> 100 µM,
,,,Oc1ccc(-c2cc(Cl)sc2Cl)cc1O,6.1 µM,5 µM,1 µg/mL,7.3 µM,2 µg/mL,20.2 µM,6 µM,2 µg/mL,3 µg/mL,48.6 µM,62.4 µM,
,,,Cc1nc(C(=O)NC2CC2)c(-c2ccc(O)c(O)c2)s1,125 µM,75.5 µM,62 µg/mL,167 µM,103 µg/mL,11.1 µM,113 µM,51 µg/mL,138 µg/mL,100 µM,92.3 µM,
,,,Cc1sc(C)c(-c2ccc(O)c(O)c2)c1Br,10.8 µM,17.5 µM,10 µg/mL,7.7 µM,9 µg/mL,3.1 µM,12.8 µM,8 µg/mL,5 µg/mL,2.1 µM,2.4 µM,
,,,CCc1ccsc1-c1ccc(O)c(O)c1,15.4 µM,27.8 µM,11 µg/mL,11.8 µM,6 µg/mL,12.9 µM,21.8 µM,7 µg/mL,5 µg/mL,,62.6 µM,
inactive,inactive,inactive,Cc1nc(-c2ccc(N)c([N+](=O)[O-])c2)cs1,204 µM,,,,,,,,,,,
inactive,inactive,inactive,Cc1nc(-c2ccc(N)c(N)c2)cs1,117 µM,,,,,,,,,,,
,,,CCCc1ccsc1-c1ccc(O)c(O)c1,15.5 µM,15.5 µM,6 µg/mL,43 µM,19 µg/mL,14 µM,14.9 µM,4 µg/mL,4 µg/mL,34.3 µM,100 µM,
,,,Cc1ccc(-c2ccc(O)c(O)c2)s1,87.7 µM,26 µM,10 µg/mL,39.1 µM,18 µg/mL,32.7 µM,25.1 µM,10 µg/mL,60 µg/mL,28 µM,51.5 µM,
,,,CCCCc1ccsc1-c1ccc(O)c(O)c1,12.4 µM,7.6 µM,3 µg/mL,13.5 µM,5 µg/mL,9.2 µM,7.8 µM,3 µg/mL,5 µg/mL,48.2 µM,> 100 µM,
inactive,inactive,inactive,CC(=O)Nc1ccc(-c2csc(C)n2)cc1[N+](=O)[O-],63.3 µM,,,,,,,,,,,
,,,Cc1nc(-c2ccc(O)c(O)c2)cs1,117 µM,69.8 µM,73 µg/mL,5.6 µM,4 µg/mL,13 µM,67 µM,41 µg/mL,91 µg/mL,> 100 µM,> 100 µM,281 µM
inactive,inactive,inactive,Cc1nc(-c2ccc(O)c(C(N)=O)c2)cs1,125 µM,,,,,,,,,,,
inactive,inactive,inactive,Cc1nc(-c2cccc(O)c2)cs1,158 µM,,,,,,,,,,,
,,,Oc1ccc(-c2ccc(Cl)s2)cc1O,15.5 µM,6.3 µM,2 µg/mL,7.5 µM,3 µg/mL,12.8 µM,7.1 µM,2 µg/mL,7 µg/mL,44.8 µM,> 100 µM,
,,,N#Cc1ccc(-c2ccc(O)c(O)c2)s1,20.1 µM,15.3 µM,9 µg/mL,44.2 µM,15 µg/mL,14.8 µM,14.6 µM,13 µg/mL,11 µg/mL,30.4 µM,36.3 µM,
,,,Cc1cc(-c2ccc(O)c(O)c2)c(C)s1,18.5 µM,16 µM,5 µg/mL,3.7 µM,4 µg/mL,7.4 µM,16.5 µM,5 µg/mL,9 µg/mL,> 100 µM,> 100 µM,
,,,O=C(NC1CC1)c1ccsc1-c1ccc(O)c(O)c1,116 µM,54 µM,79 µg/mL,254 µM,151 µg/mL,7.8 µM,109 µM,56 µg/mL,113 µg/mL,> 100 µM,> 100 µM,
,,,O=C(NC1CC1)c1ccc(-c2ccc(O)c(O)c2)s1,110 µM,133 µM,85 µg/mL,238 µM,105 µg/mL,23.8 µM,211 µM,122 µg/mL,78 µg/mL,34 µM,28.5 µM,
,,,Cc1ccsc1-c1ccc(O)c(O)c1,15.2 µM,15.3 µM,13 µg/mL,9 µM,3 µg/mL,8 µM,22.1 µM,8 µg/mL,7 µg/mL,23 µM,42.7 µM,179 µM
,,,Oc1ccc(-c2sccc2CCBr)cc1O,11.3 µM,21.1 µM,14 µg/mL,86 µM,51 µg/mL,7.3 µM,25.2 µM,10 µg/mL,5 µg/mL,22.4 µM,14 µM,

# Reference: ChEMBL document CHEMBL1140109, “Discovery of inhibitors of Escherichia coli methionine aminopeptidase with the Fe(II)-form selectivity and antibacterial activity” (J Med Chem, 2008)
